Results on 2 molecules are retold here after ChEMBL document CHEMBL4033788, “Novel Ligustrazine-Based Analogs of Piperlongumine Potently Suppress Proliferation and Metastasis of Colorectal Cancer Cells in Vitro and in Vivo” (J Med Chem, 2018).

In series [1] the test system is A549. Kind of series: Antiproliferative activity against human A549 cells after 72 hrs by MTT assay. It counts as functional, cell-based. Particulars: A549, 72 h.
The test system of series [2] is HCT-116. The series is described as follows: Antiproliferative activity against human HCT116 cells at […] after 72 hrs by MTT assay relative to control. Particulars: HCT-116, 72 h. Type of series: functional.
In series [3] the test system is Mus musculus. The series is described as follows: Acute toxicity in ICR mouse assessed as mortality at 50 mg/kg, ip administered for 14 days. It counts as organism-based. As to conditions: in vivo, 336 h.
Series [4] is described as follows: Acute toxicity in ICR mouse assessed as survival rate at 200 mg/kg, ip administered for 14 days relative to control. Type of series: organism-based. As to conditions: in vivo.
The subject of series [5] is HCT-116. Kind of series: Inhibition of IL-1beta-mediated adhesion of human rhodamine 123-labeled HCT116 cells to HUVEC after 1 hr by fluoresence assay. Type of series: functional, cell-based. Summed up:
(§1)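 HUVEC monolayers pretreated with or without IL-1β (1 ng/mL) for 4 h, then washed. Rhodamine 123-labeled HCT-116 cells added with vehicle or test agent (2, 10, 50 nM) at 37 °C for 1 h. Non-adherent cells washed off; percent adhered cells determined by fluorescence microscopy. Three separate experiments.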

Series [6] deals with HCT-116. The series is described as follows: Antimetastatic activity against human HCT116 cells xenografted in BALB/c nude mouse model assessed as reduction in lung metastatic nodules at 2 to 4 mg/kg, ip administered thrice a week for 6 consecutive weeks by H and E staining-based assay. It counts as functional, organism-based. Summed up:
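BALB/c nude mice received HCT-116 cells into the tail vein, then were randomized and dosed intraperitoneally (1, 2 or 4 mg/kg) three times weekly. Body weight recorded weekly. Lungs sectioned (4 μm), H&E stained, and nodule number and area scored blinded in three sections per mouse. Nodule counts n = 4–6 per group.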

In series [7] the test system is Mus musculus. The series is described as follows: Toxicity in BALB/c nude mouse xenografted with human HCT116 cells assessed as mortality at 2 to 4 mg/kg, ip administered thrice a week for 6 consecutive weeks. It counts as organism-based. As to conditions: in vivo. In outline: (§2)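 Lung metastasis model: HCT-116 cells in serum-free medium injected into tail vein of BALB/c nude mice, then randomized and given vehicle or compound ip (1, 2 or 4 mg/kg) three times a week. Body weight recorded weekly, survival monitored (n = 6); mice sacrificed after 40 days and lungs examined by H&E histology.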

The subject of series [8] is HCT-116. Kind of series: Inhibition of TGF-beta1-induced decrease in expression levels of E-cadherin protein in human HCT116 cells after 48 hrs by Western blot analysis. Type of series: functional, cell-based. Summed up: (§3)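 HCT-116 cells treated with or without TGF-β1 (10 ng/mL) for 48 h, with or without test agent. Lysates (20 μg/lane) run on 7.5% SDS-PAGE and transferred to PVDF. Probed for p-Akt (Ser473), Akt, p-GSK-3β (S9), GSK-3β, E-cadherin, MMP-9 and β-actin, detected by ECL. Densitometry relative to β-actin or total protein. Three independent experiments.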

A short description of series [9]: Thiol reactivity in DMSO assessed as methyl 2-(3-chloro-2-oxo-1-(3-(3,5,6-trimethylpyrazin-2-yl)acryloyl)piperidin-4-ylthio)acetate formation at 5 mg up to 8 hrs in presence of methyl thioglycolate by 1H NMR analysis.
Series [10] deals with HCT-116. Kind of series: Antimigratory activity in human HCT116 cells assessed as inhibition of TGF-beta1-induced cell migration at 50 nM after 48 hrs by trans-well assay. It counts as functional, cell-based. In outline:
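HCT-116 cells (1 × 10^5/well) placed in upper chambers of 8 μm pore transwells. Lower chambers held, in triplicate, medium alone or TGF-β1 (10 ng/mL) with or without test agents (2, 10, 50 nM) for 48 h. Non-migrated cells removed, migrated cells stained with crystal violet, 10 fields per well counted blinded. Three independent experiments.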

For series [11], the system named is HCT-116. The series is described as follows: Antiinvasive activity in human HCT116 cells assessed as inhibition of TGF-beta1-induced cell invasion at 50 nM after 48 hrs by crystal violet staining-based assay. It counts as functional. Summed up: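 Transwell invasion. HCT-116 cells (2.5 × 10^5/well) seeded on matrigel-coated chambers, with TGF-β1 (10 ng/mL) and test agents (2, 10, 50 nM) in the lower chamber for 48 h. Invaded cells stained with crystal violet and counted. Three independent experiments.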

Series [12] relates to HCT-116. The series is described as follows: Inhibition of IL-1beta-mediated adhesion of human rhodamine 123-labeled HCT116 cells to HUVEC at 50 nM after 1 hr by fluoresence assay. Type of series: functional, cell-based. Summed up:
as §1

Series [13] has as its system HCT-116. The series is described as follows: Inhibition of TGF-beta1-induced decrease in expression levels of E-cadherin protein in human HCT116 cells at 50 nM after 48 hrs by Western blot analysis. Type of series: functional, cell-based. In outline:
as §3

In series [14] the target is RAC-alpha serine/threonine-protein kinase (Homo sapiens) (UniProt P31749). Kind of series: Inhibition of TGF-beta1-induced AKT phosphorylation in human HCT116 cells at 50 nM after 48 hrs by Western blot analysis. Type of series: cell-based. In outline:
as §3

For series [15], the target named is T1, Catenin beta-1 (Homo sapiens) (UniProt P35222).
T1 sequence (whole entry): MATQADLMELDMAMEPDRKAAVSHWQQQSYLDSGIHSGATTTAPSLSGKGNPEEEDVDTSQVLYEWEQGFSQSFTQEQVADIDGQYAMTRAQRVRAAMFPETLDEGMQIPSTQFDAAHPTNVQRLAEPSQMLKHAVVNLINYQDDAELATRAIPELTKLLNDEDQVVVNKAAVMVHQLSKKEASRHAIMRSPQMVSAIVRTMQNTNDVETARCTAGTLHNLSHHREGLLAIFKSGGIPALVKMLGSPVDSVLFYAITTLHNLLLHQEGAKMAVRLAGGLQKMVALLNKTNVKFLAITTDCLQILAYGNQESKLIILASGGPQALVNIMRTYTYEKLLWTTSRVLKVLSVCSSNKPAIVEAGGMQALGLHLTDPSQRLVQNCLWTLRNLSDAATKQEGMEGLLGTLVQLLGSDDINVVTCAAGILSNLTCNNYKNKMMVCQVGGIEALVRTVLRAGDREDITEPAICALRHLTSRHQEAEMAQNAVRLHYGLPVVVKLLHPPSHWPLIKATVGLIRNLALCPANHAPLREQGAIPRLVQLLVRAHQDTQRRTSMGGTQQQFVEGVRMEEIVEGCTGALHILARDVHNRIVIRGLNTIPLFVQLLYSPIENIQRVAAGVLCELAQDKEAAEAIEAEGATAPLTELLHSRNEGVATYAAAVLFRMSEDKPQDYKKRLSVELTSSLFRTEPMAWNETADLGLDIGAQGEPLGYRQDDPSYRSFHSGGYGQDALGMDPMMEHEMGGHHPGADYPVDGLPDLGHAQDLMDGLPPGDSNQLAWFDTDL
The series is described as follows: Inhibition of TGF-beta1-regulated increase in nuclear beta-catenin in human HCT116 cells at 50 nM after 48 hrs by Western blot analysis. It counts as cell-based. In outline:
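Cytoplasmic and nuclear β-catenin were measured by Western blot in HCT-116 cells given TGF-β1 (10 ng/mL) for 48 h, with or without compound, against 0.1% DMSO vehicle. Lysates (20 μg/lane) were run on 7.5% gels and transferred to PVDF, with Lamin A among the antibodies used. Blots were read by ECL and densitometry, n = 3 independent experiments.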

The test system of series [16] is Mus musculus. The series is described as follows: Toxicity in BALB/c nude mouse xenografted with human HCT116 cells assessed as mortality at 4 mg/kg, ip administered thrice a week for 6 consecutive weeks. Type of series: organism-based. Particulars: in vivo. Summed up:
as §2

Molecules are shown by their SMILES. Calls of active or inactive are those of the source. No cut-off for these calls is given here.

Chain of RAC-alpha serine/threonine-protein kinase (Homo sapiens) (P31749 whole entry): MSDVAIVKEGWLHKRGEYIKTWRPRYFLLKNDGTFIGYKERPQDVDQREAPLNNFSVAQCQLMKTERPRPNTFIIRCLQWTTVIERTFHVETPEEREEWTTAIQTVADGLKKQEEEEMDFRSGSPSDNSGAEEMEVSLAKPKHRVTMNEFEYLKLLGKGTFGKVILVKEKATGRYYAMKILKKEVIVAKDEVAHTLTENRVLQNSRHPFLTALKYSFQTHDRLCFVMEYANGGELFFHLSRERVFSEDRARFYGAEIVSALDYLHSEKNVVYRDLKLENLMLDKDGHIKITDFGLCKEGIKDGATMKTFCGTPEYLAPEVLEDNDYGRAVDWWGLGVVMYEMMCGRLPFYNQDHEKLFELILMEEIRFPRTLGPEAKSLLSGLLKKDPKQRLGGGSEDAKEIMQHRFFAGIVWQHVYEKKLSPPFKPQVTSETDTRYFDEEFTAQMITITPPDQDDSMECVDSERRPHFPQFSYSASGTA

Turning to `Cc1nc(C)c(/C=C/C(=O)N2CCC=C(Cl)C2=O)nc1C`, the IC50 in [1] is 2210 nM. In series [2], the inhibition at […] came to 82.9%. Moreover, the Activity entry in series [3] and in [7] was “Non-Toxic” in each case. Besides, the survival at 336 h in [4] was determined as 30%. The inhibition result in series [5] and in series [8] was “Dose-dependent effect” throughout. The outcome in series [6] was Active. In series [9], the Drug metabolism entry is given as “Metabolite detected”.
`COc1cc(/C=C/C(=O)N2CCC=CC2=O)cc(OC)c1OC` [PIPLARTINE]: the result in series [10] and in [11] was Active. Further, the inhibition result in series [12], in series [13], in series [14] and in series [15] was “Active” each time. In addition, the Activity entry in [16] was “Non-Toxic”.
